Measured values from ChEMBL document CHEMBL5058577, “EUbOPEN Chemogenomics Library 2 (Multiplex)” (2022).

Test system: HEK-293T
Experiment: Multiplex assay against HEK293T
Type: toxicity, cell-based
Details: human
Summary of the method: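 Compound was added to live cells that had been stained at seeding with Hoechst33342, BioTracker Green Microtubule Cytoskeleton Dye, MitoTracker Red and Annexin V Alexa Fluor 680, and imaging followed on a CQ1 microscope at 37°C and 5% CO2. CellPathfinder machine-learning gating divided cells into Hoechst high-intensity objects or normal cells, normal cells into healthy, pyknosed or fragmented nuclei, and pyknosed cells into mitotic or apoptotic. Tubulin, mitochondrial-mass and membrane-permeability phenotypes are per cents of healthy-nucleus cells.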

[1] = 12 h, 1 µM, compound concentration 1 uM, replicate 1
[2] = 12 h, 1 µM, compound concentration 1 uM, replicate 2
[3] = 12 h, 10 µM, compound concentration 10 uM, replicate 1
[4] = 12 h, 10 µM, compound concentration 10 uM, replicate 2
[5] = 24 h, 1 µM, compound concentration 1 uM, replicate 1
[6] = 24 h, 1 µM, compound concentration 1 uM, replicate 2
[7] = 24 h, 10 µM, compound concentration 10 uM, replicate 1
[8] = 24 h, 10 µM, compound concentration 10 uM, replicate 2
[9] = 48 h, 1 µM, compound concentration 1 uM, replicate 1
[10] = 48 h, 1 µM, compound concentration 1 uM, replicate 2
[11] = 48 h, 10 µM, compound concentration 10 uM, replicate 1
[12] = 48 h, 10 µM, compound concentration 10 uM, replicate 2

O=C1COc2nccc(-c3ccccc3F)c2CN1Cc1cc(C(F)(F)F)cc(C(F)(F)F)c1
Population Apoptotic (%) [1]: 31% | Population Fragmented Nuclei (%) [1]: 8% | Population Healthy Nuclei (%) [1]: 80% | Population Hoechst High Intensity Objects (%) [1]: 5% | Population Membrane Permeable-Phenotype (%) [1]: 0% | Population Mitochondria Different-Phenotype (%) [1]: 41% | Population Mitotic Cells (%) [1]: 68% | Population Normal (%) [1]: 94% | Population Pyknosed Nuclei (%) [1]: 10% | Population Tubulin-Different-Phenotype (%) [1]: 27% | Total Cell Count [1]: 397 | Population Apoptotic (%) [2]: 51% | Population Fragmented Nuclei (%) [2]: 4% | Population Healthy Nuclei (%) [2]: 83% | Population Hoechst High Intensity Objects (%) [2]: 10% | Population Mitochondria Different-Phenotype (%) [2]: 67% | Population Mitotic Cells (%) [2]: 48% | Population Normal (%) [2]: 89% | Population Pyknosed Nuclei (%) [2]: 11% | Population Tubulin-Different-Phenotype (%) [2]: 20% | Total Cell Count [2]: 333 | Population Apoptotic (%) [3]: 38% | Population Fragmented Nuclei (%) [3]: 10% | Population Healthy Nuclei (%) [3]: 76% | Population Hoechst High Intensity Objects (%) [3]: 9% | Population Membrane Permeable-Phenotype (%) [3]: 0% | Population Mitochondria Different-Phenotype (%) [3]: 67% | Population Mitotic Cells (%) [3]: 61% | Population Normal (%) [3]: 90% | Population Pyknosed Nuclei (%) [3]: 13% | Population Tubulin-Different-Phenotype (%) [3]: 68% | Total Cell Count [3]: 475 | Population Apoptotic (%) [4]: 57% | Population Fragmented Nuclei (%) [4]: 8% | Population Healthy Nuclei (%) [4]: 79% | Population Hoechst High Intensity Objects (%) [4]: 5% | Population Mitochondria Different-Phenotype (%) [4]: 76% | Population Mitotic Cells (%) [4]: 42% | Population Normal (%) [4]: 94% | Population Pyknosed Nuclei (%) [4]: 12% | Population Tubulin-Different-Phenotype (%) [4]: 39% | Total Cell Count [4]: 382 | Population Apoptotic (%) [5]: 21% | Population Fragmented Nuclei (%) [5]: 8% | Population Healthy Nuclei (%) [5]: 84% | Population Hoechst High Intensity Objects (%) [5]: 3% | Population Membrane Permeable-Phenotype (%) [5]: 0% | Population Mitochondria Different-Phenotype (%) [5]: 32% | Population Mitotic Cells (%) [5]: 78% | Population Normal (%) [5]: 96% | Population Pyknosed Nuclei (%) [5]: 7% | Population Tubulin-Different-Phenotype (%) [5]: 23% | Total Cell Count [5]: 517 | Population Apoptotic (%) [6]: 59% | Population Fragmented Nuclei (%) [6]: 5% | Population Healthy Nuclei (%) [6]: 87% | Population Hoechst High Intensity Objects (%) [6]: 8% | Population Mitochondria Different-Phenotype (%) [6]: 39% | Population Mitotic Cells (%) [6]: 40% | Population Normal (%) [6]: 91% | Population Pyknosed Nuclei (%) [6]: 6% | Population Tubulin-Different-Phenotype (%) [6]: 12% | Total Cell Count [6]: 428 | Population Apoptotic (%) [7]: 52% | Population Fragmented Nuclei (%) [7]: 10% | Population Healthy Nuclei (%) [7]: 76% | Population Hoechst High Intensity Objects (%) [7]: 5% | Population Membrane Permeable-Phenotype (%) [7]: 0% | Population Mitochondria Different-Phenotype (%) [7]: 71% | Population Mitotic Cells (%) [7]: 47% | Population Normal (%) [7]: 94% | Population Pyknosed Nuclei (%) [7]: 13% | Population Tubulin-Different-Phenotype (%) [7]: 68% | Total Cell Count [7]: 520 | Population Apoptotic (%) [8]: 36% | Population Fragmented Nuclei (%) [8]: 7% | Population Healthy Nuclei (%) [8]: 79% | Population Mitochondria Different-Phenotype (%) [8]: 72% | Population Mitotic Cells (%) [8]: 63% | Population Pyknosed Nuclei (%) [8]: 12% | Population Tubulin-Different-Phenotype (%) [8]: 44% | Total Cell Count [8]: 492 | Population Apoptotic (%) [9]: 27% | Population Fragmented Nuclei (%) [9]: 13% | Population Healthy Nuclei (%) [9]: 80% | Population Hoechst High Intensity Objects (%) [9]: 2% | Population Membrane Permeable-Phenotype (%) [9]: 0% | Population Mitochondria Different-Phenotype (%) [9]: 29% | Population Mitotic Cells (%) [9]: 72% | Population Normal (%) [9]: 97% | Population Pyknosed Nuclei (%) [9]: 6% | Population Tubulin-Different-Phenotype (%) [9]: 14% | Total Cell Count [9]: 743 | Population Apoptotic (%) [10]: 38% | Population Fragmented Nuclei (%) [10]: 9% | Population Healthy Nuclei (%) [10]: 81% | Population Hoechst High Intensity Objects (%) [10]: 4% | Population Mitochondria Different-Phenotype (%) [10]: 23% | Population Mitotic Cells (%) [10]: 61% | Population Normal (%) [10]: 95% | Population Pyknosed Nuclei (%) [10]: 8% | Population Tubulin-Different-Phenotype (%) [10]: 12% | Total Cell Count [10]: 574 | Population Apoptotic (%) [11]: 44% | Population Fragmented Nuclei (%) [11]: 13% | Population Healthy Nuclei (%) [11]: 75% | Population Hoechst High Intensity Objects (%) [11]: 3% | Population Membrane Permeable-Phenotype (%) [11]: 0% | Population Mitochondria Different-Phenotype (%) [11]: 63% | Population Mitotic Cells (%) [11]: 55% | Population Normal (%) [11]: 96% | Population Pyknosed Nuclei (%) [11]: 11% | Population Tubulin-Different-Phenotype (%) [11]: 46% | Total Cell Count [11]: 713 | Population Apoptotic (%) [12]: 56% | Population Fragmented Nuclei (%) [12]: 11% | Population Healthy Nuclei (%) [12]: 80% | Population Hoechst High Intensity Objects (%) [12]: 2% | Population Mitochondria Different-Phenotype (%) [12]: 51% | Population Mitotic Cells (%) [12]: 43% | Population Normal (%) [12]: 97% | Population Pyknosed Nuclei (%) [12]: 7% | Population Tubulin-Different-Phenotype (%) [12]: 25% | Total Cell Count [12]: 669

CN(C)CCCc1cc(C(=O)Nc2ccc(-c3ccncc3)cc2)ccc1O.Cl.Cl
Population Apoptotic (%) [1]: 27% | Population Fragmented Nuclei (%) [1]: 5% | Population Healthy Nuclei (%) [1]: 79% | Population Hoechst High Intensity Objects (%) [1]: 9% | Population Membrane Permeable-Phenotype (%) [1]: 0% | Population Mitochondria Different-Phenotype (%) [1]: 48% | Population Mitotic Cells (%) [1]: 72% | Population Normal (%) [1]: 90% | Population Pyknosed Nuclei (%) [1]: 14% | Population Tubulin-Different-Phenotype (%) [1]: 37% | Total Cell Count [1]: 358 | Population Apoptotic (%) [2]: 37% | Population Healthy Nuclei (%) [2]: 82% | Population Hoechst High Intensity Objects (%) [2]: 8% | Population Mitochondria Different-Phenotype (%) [2]: 58% | Population Mitotic Cells (%) [2]: 62% | Population Normal (%) [2]: 91% | Population Pyknosed Nuclei (%) [2]: 11% | Population Tubulin-Different-Phenotype (%) [2]: 14% | Total Cell Count [2]: 367 | Population Apoptotic (%) [3]: 31% | Population Fragmented Nuclei (%) [3]: 10% | Population Healthy Nuclei (%) [3]: 81% | Population Hoechst High Intensity Objects (%) [3]: 6% | Population Membrane Permeable-Phenotype (%) [3]: 0% | Population Mitochondria Different-Phenotype (%) [3]: 49% | Population Mitotic Cells (%) [3]: 68% | Population Normal (%) [3]: 93% | Population Pyknosed Nuclei (%) [3]: 7% | Population Tubulin-Different-Phenotype (%) [3]: 33% | Total Cell Count [3]: 460 | Population Apoptotic (%) [4]: 60% | Population Fragmented Nuclei (%) [4]: 11% | Population Healthy Nuclei (%) [4]: 77% | Population Hoechst High Intensity Objects (%) [4]: 9% | Population Membrane Permeable-Phenotype (%) [4]: 2% | Population Mitochondria Different-Phenotype (%) [4]: 63% | Population Mitotic Cells (%) [4]: 39% | Population Normal (%) [4]: 90% | Population Pyknosed Nuclei (%) [4]: 11% | Total Cell Count [4]: 391 | Population Apoptotic (%) [5]: 25% | Population Fragmented Nuclei (%) [5]: 11% | Population Healthy Nuclei (%) [5]: 78% | Population Hoechst High Intensity Objects (%) [5]: 5% | Population Membrane Permeable-Phenotype (%) [5]: 1% | Population Mitochondria Different-Phenotype (%) [5]: 26% | Population Mitotic Cells (%) [5]: 74% | Population Normal (%) [5]: 94% | Population Pyknosed Nuclei (%) [5]: 10% | Population Tubulin-Different-Phenotype (%) [5]: 21% | Total Cell Count [5]: 542 | Population Fragmented Nuclei (%) [6]: 9% | Population Healthy Nuclei (%) [6]: 83% | Population Membrane Permeable-Phenotype (%) [6]: 0% | Population Mitochondria Different-Phenotype (%) [6]: 32% | Population Mitotic Cells (%) [6]: 75% | Population Pyknosed Nuclei (%) [6]: 6% | Population Tubulin-Different-Phenotype (%) [6]: 9% | Total Cell Count [6]: 486 | Population Apoptotic (%) [7]: 32% | Population Fragmented Nuclei (%) [7]: 12% | Population Healthy Nuclei (%) [7]: 77% | Population Hoechst High Intensity Objects (%) [7]: 5% | Population Membrane Permeable-Phenotype (%) [7]: 0% | Population Mitochondria Different-Phenotype (%) [7]: 38% | Population Mitotic Cells (%) [7]: 67% | Population Normal (%) [7]: 94% | Population Pyknosed Nuclei (%) [7]: 9% | Population Tubulin-Different-Phenotype (%) [7]: 23% | Total Cell Count [7]: 588 | Population Apoptotic (%) [8]: 47% | Population Fragmented Nuclei (%) [8]: 15% | Population Healthy Nuclei (%) [8]: 74% | Population Hoechst High Intensity Objects (%) [8]: 15% | Population Mitochondria Different-Phenotype (%) [8]: 48% | Population Mitotic Cells (%) [8]: 52% | Population Normal (%) [8]: 84% | Population Tubulin-Different-Phenotype (%) [8]: 19% | Total Cell Count [8]: 505 | Population Apoptotic (%) [9]: 23% | Population Fragmented Nuclei (%) [9]: 11% | Population Healthy Nuclei (%) [9]: 81% | Population Hoechst High Intensity Objects (%) [9]: 2% | Population Membrane Permeable-Phenotype (%) [9]: 2% | Population Mitochondria Different-Phenotype (%) [9]: 19% | Population Mitotic Cells (%) [9]: 76% | Population Normal (%) [9]: 97% | Population Pyknosed Nuclei (%) [9]: 6% | Population Tubulin-Different-Phenotype (%) [9]: 14% | Total Cell Count [9]: 814 | Population Apoptotic (%) [10]: 21% | Population Fragmented Nuclei (%) [10]: 16% | Population Healthy Nuclei (%) [10]: 75% | Population Hoechst High Intensity Objects (%) [10]: 5% | Population Membrane Permeable-Phenotype (%) [10]: 1% | Population Mitochondria Different-Phenotype (%) [10]: 24% | Population Mitotic Cells (%) [10]: 78% | Population Normal (%) [10]: 94% | Population Pyknosed Nuclei (%) [10]: 8% | Population Tubulin-Different-Phenotype (%) [10]: 13% | Total Cell Count [10]: 596 | Population Apoptotic (%) [11]: 29% | Population Fragmented Nuclei (%) [11]: 17% | Population Healthy Nuclei (%) [11]: 75% | Population Hoechst High Intensity Objects (%) [11]: 5% | Population Membrane Permeable-Phenotype (%) [11]: 1% | Population Mitochondria Different-Phenotype (%) [11]: 21% | Population Mitotic Cells (%) [11]: 70% | Population Normal (%) [11]: 94% | Population Pyknosed Nuclei (%) [11]: 6% | Population Tubulin-Different-Phenotype (%) [11]: 13% | Total Cell Count [11]: 883 | Population Apoptotic (%) [12]: 58% | Population Fragmented Nuclei (%) [12]: 15% | Population Healthy Nuclei (%) [12]: 76% | Population Hoechst High Intensity Objects (%) [12]: 11% | Population Membrane Permeable-Phenotype (%) [12]: 0% | Population Mitochondria Different-Phenotype (%) [12]: 35% | Population Mitotic Cells (%) [12]: 41% | Population Normal (%) [12]: 88% | Population Pyknosed Nuclei (%) [12]: 7% | Population Tubulin-Different-Phenotype (%) [12]: 20% | Total Cell Count [12]: 641
